Results of several laboratories.
Each line is one published result; the experiments were not run side by side.
Target: Fibroblast growth factor receptor 4 (FGFR4, Homo sapiens, UniProt P22455)

| Compound | read-out | action | technique | concentration | measurement | result |
| --- | --- | --- | --- | --- | --- | --- |
| COc1ccc2oc(-c3ccc4nc(N)oc4c3)c/c(=N\c3ccccc3NC(=O)CCN)c2c1 | binding |  |  | 1 µM | remaining binding | 102% |
| C[C@H]1CC[C@H](n2c3cnccc3c3cnc(Nc4ccc5c(n4)CCN(C(=O)CO)C5)nc32)CC1 | binding |  |  | 1 µM | remaining binding | 100% |
| CCCCC(=O)Nc1ccc(-c2ccc3ncn(CCC)c(=O)c3c2)cn1 | binding |  | competition with immobilised ligand | 0.5 µM | remaining binding | 100% |
| C=CC(=O)N1CCC([C@@H]2CCNc3c(C(N)=O)c(-c4ccc(Oc5ccccc5)cc4)nn32)CC1 | cell-free assay |  |  | 1 µM | inhibition | 10% |
| CC(C)S(=O)(=O)c1ccc2nccc(Nc3ccc4sc(C5CCCC5)nc4c3)c2c1 | enzyme activity | inhibitor |  | 1 µM | activity vs control | 108% |
| C=CC(=O)N1CCC[C@@H](n2nc(-c3ccc(Oc4ccccc4)cc3)c3c(N)ncnc32)C1 | enzyme activity | inhibitor |  | 1 µM | inhibition | 8% |
| COc1ccc2[nH]c3c4[nH]c5ccc(OC)cc5c4c4c(c3c2c1)C(=O)NC4=O | binding |  |  | 1 µM | remaining binding | 85% |
| C1=C/COCc2cc(ccc2OCCN2CCCC2)Nc2nccc(n2)-c2cccc(c2)COC/1 | binding |  |  | 0.1 µM | remaining binding | 100% |
